FN deposition inh: fibronectin deposition inhibition | AH1F fibroblasts, Alexa488-fibronectin deposition fluorescence, overnight | inhibition, % at 12.6 µM | hit rate 0.086% among 350,000;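 active = mean inhibition across replicates of 30% or more, regardless of how many single replicates reach that level; inconclusive = mean under 30% yet at least half of replicates reach 30%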;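 also: positive control wells lacked labelled fibronectin entirely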
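test system = AH1F fibroblasts assembling fluorescent fibronectin matrix | quantity = 10000 AH1F cells per well | buffer or medium = DMEM plus 2% serum, read in PBS | doses = single dose, pinned | incubation = 1 h cell attachment, overnight exposure to compound and label | detection = fluorescence at 485 nm excitation, 525 nm emission | read-out basis = inhibition from reduced deposited-fibronectin fluorescence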
C2C12 statin: suppression of simvastatin myotoxicity; C2C12 myotubes + simvastatin, ATP luminescence, 48 h; scaled: DMSO 0, geranylgeraniol control 100; rescue of ATP level, % at 7.49 µM; hit rate 0.78% among 330,000; AID 602340;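 active = mean ATP rescue above about 67%, or every replicate alone reaching that limit, limit read from the data, passing the limit was not always enough; inconclusive = no clear call, values can overlap the other calls; inactive = mean under the limit and some replicate under it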;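 also: myotubes were challenged with 10 µM simvastatin during compound exposure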
E-selectin induc: E-selectin induction on HUVECs. hit rate 0.37% among 260,000. activation, % at 7.58 µM. AID 686992. HUVEC E-selectin immunofluorescence imaging; normalized: neutral wells 0, TNF-alpha wells 100;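 active = mean E-selectin-positive cell signal at least 10% of the positive control, reached in at least 60% of replicates, without over 20% cell loss; inconclusive = no rule given, readout overlaps actives, possibly toxicity-flagged; inactive = the rest, including those meeting only one limit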
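Test system: HUVEC; input: 3,000 HUVEC/well; measured by: immunofluorescence imaging; read-out: % PE-positive cells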
rRNA inh HTS: inhibits bacterial ribosomal RNA function over humanized ribosomes; E. coli WT GFP vs humanized-ribosome RFP mutants, fluorescence, 24 h; active compounds read low; DMSO median 0, no signal -100; GFP signal change (wild-type ribosome), % (test concentration not listed); hit rate 1.6% among 350,000; AID 720706;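 active = significant combined selectivity score with lowered wild-type GFP, culture density cut under 30%, mutant RFP and density less affected; inactive = any of these conditions unmet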
FGF22 binding: shifts melting point of recombinant human FGF22. Q9HCT0. recombinant FGF22 thermal shift, SYPRO orange fluorescence; percent of sucrose octasulfate shift, DMSO zero. activity (Tm shift, normalised), % at 9.99 µM. hit rate 1.5% among 340,000. AID 651658;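 active = mean Tm shift, scaled 0 neutral to 100 positive control, at about 1.3% or above, every replicate too, limit read from the data; inconclusive = no clear call, values can overlap the other calls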
Target sequence (Q9HCT0 whole entry, looked up): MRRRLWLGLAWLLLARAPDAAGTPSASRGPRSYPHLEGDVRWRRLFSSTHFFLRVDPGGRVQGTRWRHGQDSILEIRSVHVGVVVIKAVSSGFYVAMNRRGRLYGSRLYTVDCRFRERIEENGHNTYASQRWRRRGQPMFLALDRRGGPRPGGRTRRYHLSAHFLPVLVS
SIRT5 inh: sirtuin-5 (human) deacylase inhibition | Q9NXA8 | Purified SirT5, succinyl-peptide AMC, trypsin-coupled fluorescence | hit rate 1.1% among 330,000 | inhibition, % at 15 µM; in the data active = inhibition above about 15%; inconclusive = no clear call, values can overlap the other calls
Target sequence (Q9NXA8 whole entry, looked up): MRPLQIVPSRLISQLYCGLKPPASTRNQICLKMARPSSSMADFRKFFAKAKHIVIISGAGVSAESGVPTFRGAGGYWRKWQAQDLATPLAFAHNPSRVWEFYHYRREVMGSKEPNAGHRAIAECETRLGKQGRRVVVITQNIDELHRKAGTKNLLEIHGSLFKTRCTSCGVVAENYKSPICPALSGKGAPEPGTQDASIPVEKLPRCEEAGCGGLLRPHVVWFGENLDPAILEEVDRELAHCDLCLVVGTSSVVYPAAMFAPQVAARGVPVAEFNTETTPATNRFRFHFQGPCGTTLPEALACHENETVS
* = called active by the depositor; ? = inconclusive; / = not tested or not shown. An excerpt weighted towards active compounds, which were near 4% of everything screened.

SMILES | FN deposition inh | C2C12 statin | E-selectin induc | rRNA inh HTS | FGF22 binding | SIRT5 inh
CCCNC(=O)C[C@H]1C[C@@H]2c3cc(NC(=O)Nc4ccccc4)ccc3O[C@@H]2[C@H](CO)O1 | 1 | 2 | 0 | 1 | 0 | /
CCCNC(=O)[C@H]1[C@H](CO)[C@H]2Cn3c(ccc(-c4cccnc4)c3=O)[C@H]2N1CCC | / | -7 | 0 | 6 | 0 | 1
NC(=O)c1ccsc1NC(=O)c1ccc2c(c1)CCCC2 | -3 | -187 | 0 | -10 | 0 | 1
O=C(C[C@H]1C[C@@H]2c3cc(NC(=O)Nc4ccc(C(F)(F)F)cc4)ccc3O[C@@H]2[C@@H](CO)O1)NCCc1ccccc1 | -6 | -92 | -1 | -45 | 0 | 2
C[C@H](CO)N1C[C@H](C)[C@@H](CN(C)Cc2ccncc2)Oc2ccc(NC(=O)Cc3cn(C)c4ccccc34)cc2CC1=O | / | 21 | / | -5 | 0 | 2
CC=Cc1ccc2n(c1=O)C[C@@H]1[C@@H](CO)[C@H](C(=O)NCC3CC3)N(C(=O)C3CCOCC3)[C@H]21 (mixture of isomers) | / | -5 | 0 | 0 | 0 | 2
CN(c1ccccc1)S(=O)(=O)c1cccc(NC(=O)c2ccncc2)c1 | -4 | / | -5 | -15 | 0 | -2
CO[C@@H]1CN(C)C(=O)c2ccc(NC(=O)c3ccccc3F)cc2OC[C@H](C)N(CC2CC2)C[C@@H]1C | -7 | 13 | 0 | -1 | 0 | -5
COc1ccc2c3c([nH]c2c1)[C@H](CO)N(C(=O)c1ccncc1)CC31CN(C(=O)CC2CC2)C1 | / | / | 0 | 0 | / | /
COc1ccc(C(=O)Nc2ccccc2NC(=O)c2ccc(OC)cc2)cc1 | 3 | 13 | / | / | 0 | -1
CCCNC(=O)c1cc2c(c(-c3cccc(-c4cccc(F)c4)c3)n1)[C@H](CCO)N([S@@](=O)C(C)(C)C)C2 | / | 1 | / | / | 0 | 4
COC(=O)c1ccc(COc2ccc(C)cc2[N+](=O)[O-])o1 | -8 | / | 0 | -24* | 0 | 1
COc1ccc(NC(=O)CC2C(=O)N(c3cccc(OC)c3)C(=O)N2C(C)C)cc1 (configuration not stated) | 0 | 1 | 0 | 6 | 0 | -1
O=C(Nc1cc(S(=O)(=O)N2CCOCC2)ccc1N1CCOCC1)c1cc2c(s1)CCC2 | -4 | / | 3 | -11 | 0 | 17*
O=C(COC(=O)Cc1ccc(S(=O)(=O)N2CCCCC2)s1)Nc1ccc2c(c1)OCO2 | 3 | -2 | / | / | / | /
COc1ccc2[nH]c(=O)c(CN(Cc3ccccc3)C(=S)NCC3CCCO3)cc2c1 (configuration not stated) | 4 | / | / | 17 | 44* | -3
CCN(C(=O)CSc1nc2cc(Cl)ccc2c(=O)n1Cc1ccco1)C1CCS(=O)(=O)C1 (configuration not stated) | 1 | / | 0 | 7 | 44* | 0
Cc1nc(C)n(C(Oc2ccc(Cl)cc2Cl)C(=O)C(C)(C)C)n1 (configuration not stated) | -7 | -2 | 2 | -18* | 0 | 3
O=C1NC(=S)SC1=Cc1ccccc1C(=O)O | -13 | 8 | 0 | / | 1.6* | /
CCSc1nc2c(cnn2-c2ccccc2)c(=O)n1N | -8 | / | 0 | -17* | 0 | -4
CCOc1ccc(N(CC(=O)Nc2ccc(C)c(F)c2)C2=NC3CS(=O)(=O)CC3S2)cc1 (configuration not stated) | -4 | -3 | / | 10 | 0 | 15*
C[C@@H]1CCCCO[C@H](CN(C)S(=O)(=O)c2cccs2)[C@H](C)CN([C@@H](C)CO)C(=O)c2cc(NS(C)(=O)=O)ccc2O1 | / | 35 | 0 | -3 | 1 | 1
CCc1nc2ccccc2c(C(=O)OCC(=O)NCCCN2CCCC2=O)c1C | 18 | / | / | / | / | 19*
CCCC#Cc1cnc2c(c1)C(=O)N([C@H](C)CO)C[C@H](C)[C@@H](CN(C)C(=O)Cc1ccccc1)O2 | -20 | / | -3 | -3 | 0 | 1
COc1cccc(C#Cc2cnc3c(c2)C(=O)N([C@@H](C)CO)C[C@@H](C)[C@@H](CN(C)C(C)=O)O3)c1 | 7 | 10 | 0 | -2 | 0 | -1
SMILES | FN deposition inh | C2C12 statin | E-selectin induc | rRNA inh HTS | FGF22 binding | SIRT5 inh
CC1=CC(=O)C(C(C)C)=C/C1=N/OS(=O)(=O)c1ccccc1 | 33* | / | / | / | -1 | -3
COc1ccc(NC(=O)Nc2cccc3c2O[C@@H](CN(C)CC2CC2)[C@H](C)CN([C@@H](C)CO)C3=O)cc1 | 8 | 48 | 0 | -3 | 0 | 1
COc1ccc(CC(=O)O/N=C(\N)c2ccccc2)cc1OC | 13 | 22 | 0 | -22* | 0 | 4
N=c1ccn(CC(=O)c2ccc(-c3ccccc3)cc2)cc1 | -1 | / | 0 | -41* | 42 | -2
Cc1ccc(S(=O)(=O)Oc2cccc(/C=N/Nc3ccc(C(=O)O)cc3)c2)cc1 | 8 | 2 | / | -28* | 0 | 5
CC(C)CC#Cc1ccc2c(c1)O[C@H](CN(C)Cc1ccncc1)[C@H](C)CN([C@@H](C)CO)S2(=O)=O | / | -52 | 108* | -5 | -1 | 8
Cc1nnc(SCC(=O)Nc2ncc3c(n2)CC(c2ccccc2)CC3=O)s1 (configuration not stated) | -4 | -6 | / | 20 | / | 28*
CO[C@@H]1CN(C)C(=O)c2cc(NC(=O)CC(F)(F)F)ccc2OC[C@@H](C)N(C(=O)c2ccccc2F)C[C@@H]1C | -1 | / | 0 | 3 | 0 | 0
CCc1ccc(-n2c(=S)sc3c(=O)[nH]c(SCC(=O)NC4CCCCC4)nc32)cc1 | -3 | 2 | 0 | 4 | 44* | /
C/C=C/c1ccc([C@H]2[C@@H](CO)N(C(C)=O)[C@H]2CNC(=O)CC2CC2)cc1 | -23 | 7 | 0 | 3 | 0 | 3
COC(=O)C[C@@H]1C[C@@H]2c3cc(NS(=O)(=O)c4ccc(OC)cc4)ccc3O[C@@H]2[C@@H](CO)O1 | 1 | -7 | 0 | -1 | 0 | /
CC(C)N1CCc2c(sc(NC(=O)c3ccc(S(=O)(=O)N(C)CC4CCCO4)cc3)c2C(N)=O)C1 (configuration not stated) | -4 | / | -2 | -6 | 0 | -2
COC(=O)C1=C(C)Nc2nc(-c3ccccc3)nn2C1c1ccc(C)o1 (configuration not stated) | 8 | 31 | 0 | -22* | 0 | /
COc1ccc(C2=Nn3c(nnc3-c3ccccc3F)SC2)cc1OC1CCCC1 | 21 | -13 | 0 | -37 | 0 | 20*
O=C(COC(=O)c1cc[n+]([O-])cc1)Nc1ccc(SC(F)F)cc1 | -18 | / | 4 | -7 | 0 | /
Cc1ccc(O)c(NC(=O)CSc2n[nH]c(C)c2[N+](=O)[O-])c1 | 6 | / | / | -25 | 0 | /
C/C=C/c1ccc(OCC(=O)Nc2ccc(C(N)=O)cc2)c(OC)c1 | -4 | / | / | -4 | 44* | -5
